From ChEMBL document CHEMBL3739417, “Synthesis and biological evaluation of novel 4,5-disubstituted 2H-1,2,3-triazoles as cis-constrained analogues of combretastatin A-4” (2015)

Assays:
Type in all cases: functional
[1] = Growth inhibition of human HOP92 cells after 48 hrs by sulforhodamine B assay; conditions: HOP-92, 48 h
Method in brief: (§1)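 NCI-60 panel screen by SRB assay (Rubinstein method). Percentage growth taken from optical density of SRB colour, read before and 48 hrs after exposure to compound or vehicle control. All analogues first screened at 10^-5 M. Analogues giving 60% growth inhibition at that level in at least eight lines then went to a five-concentration dose-response study.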

[2] = Growth inhibition of human COLO205 cells after 48 hrs by sulforhodamine B assay; conditions: COLO 205, 48 h; method in brief: as §1
[3] = Growth inhibition of human DU145 cells after 48 hrs by sulforhodamine B assay; conditions: DU-145, 48 h; method in brief: as §1
[4] = Growth inhibition of human HCT15 cells after 48 hrs by sulforhodamine B assay; conditions: HCT-15, 48 h; method in brief: as §1
[5] = Growth inhibition of human RPMI8226 cells after 48 hrs by sulforhodamine B assay; conditions: RPMI-8226, 48 h; method in brief: as §1
[6] = Growth inhibition of human HCC2998 cells after 48 hrs by sulforhodamine B assay; conditions: HCC 2998, 48 h; method in brief: as §1
[7] = Growth inhibition of human SNB75 cells after 48 hrs by sulforhodamine B assay; conditions: SNB-75, 48 h; method in brief: as §1
[8] = Growth inhibition of human MOLT4 cells after 48 hrs by sulforhodamine B assay; conditions: MOLT-4, 48 h; method in brief: as §1
[9] = Growth inhibition of human SW620 cells after 48 hrs by sulforhodamine B assay; conditions: SW-620, 48 h; method in brief: as §1
MCF7 = test: Growth inhibition of human MCF7 cells after 48 hrs by sulforhodamine B assay; conditions: MCF7, 48 h; method in brief: as §1
[10] = Growth inhibition of human UO31 cells after 48 hrs by sulforhodamine B assay; conditions: UO-31, 48 h; method in brief: as §1
MDA-MB-231 = test: Growth inhibition of human MDA-MB-231 cells after 48 hrs by sulforhodamine B assay; conditions: MDA-MB-231, 48 h; method in brief: as §1
SR = test: Growth inhibition of human SR cells after 48 hrs by sulforhodamine B assay; method in brief: as §1
U-251 = test: Growth inhibition of human U251 cells after 48 hrs by sulforhodamine B assay; conditions: U-251, 48 h; method in brief: as §1
NCI-H460 = test: Growth inhibition of human NCI-H460 cells after 48 hrs by sulforhodamine B assay; conditions: NCI-H460, 48 h; method in brief: as §1
[11] = Growth inhibition of human HL-60(TB) cells after 48 hrs by sulforhodamine B assay; conditions: HL-60, 48 h; method in brief: as §1
CCRF-CEM = test: Growth inhibition of human CCRF-CEM cells after 48 hrs by sulforhodamine B assay; method in brief: as §1
[12] = Growth inhibition of human PC3 cells after 48 hrs by sulforhodamine B assay; conditions: PC-3, 48 h; method in brief: as §1
[13] = Growth inhibition of human SF268 cells after 48 hrs by sulforhodamine B assay; conditions: SF-268, 48 h; method in brief: as §1
[14] = Growth inhibition of human SKOV3 cells after 48 hrs by sulforhodamine B assay; conditions: SK-OV-3, 48 h; method in brief: as §1
[15] = Growth inhibition of human OVCAR3 cells after 48 hrs by sulforhodamine B assay; conditions: OVCAR-3, 48 h
Method in brief: (§2)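 NCI-60 sulforhodamine B screen. Compounds were first tested at a single dose of 10⁻⁵ M; hits, defined as ≥60% growth inhibition in at least eight lines, went on to a five-concentration dose–response. SRB optical density was read before and 48 h after exposure to compound or vehicle. Percentage growth was calculated from OD.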

[16] = Growth inhibition of human LOXIMVI cells after 48 hrs by sulforhodamine B assay; conditions: LOX IMVI; method in brief: as §1
[17] = Growth inhibition of human SF295 cells after 48 hrs by sulforhodamine B assay; conditions: SF-295, 48 h; method in brief: as §1
MDA-MB-468 = test: Growth inhibition of human MDA-MB-468 cells after 48 hrs by sulforhodamine B assay; conditions: MDA-MB-468, 48 h; method in brief: as §1
KM12 = test: Growth inhibition of human KM12 cells after 48 hrs by sulforhodamine B assay; conditions: KM12, 48 h; method in brief: as §1
A498 = test: Growth inhibition of human A498 cells after 48 hrs by sulforhodamine B assay; conditions: A498, 48 h; method in brief: as §2
HT-29 = test: Growth inhibition of human HT-29 cells after 48 hrs by sulforhodamine B assay; conditions: HT-29, 48 h; method in brief: as §1
[18] = Growth inhibition of human HCT116 cells after 48 hrs by sulforhodamine B assay; conditions: HCT-116, 48 h; method in brief: as §1
SK-MEL-2 = test: Growth inhibition of human SK-MEL-2 cells after 48 hrs by sulforhodamine B assay; conditions: SK-MEL-2, 48 h; method in brief: as §1
A549 = test: Growth inhibition of human A549/ATCC cells after 48 hrs by sulforhodamine B assay; conditions: A549, 48 h; method in brief: as §1
[19] = Growth inhibition of human IGROV1 cells after 48 hrs by sulforhodamine B assay; conditions: IGROV-1, 48 h; method in brief: as §1
NCI-H23 = test: Growth inhibition of human NCI-H23 cells after 48 hrs by sulforhodamine B assay; conditions: NCI-H23, 48 h; method in brief: as §1
[20] = Growth inhibition of human NCI-ADR-RES cells after 48 hrs by sulforhodamine B assay; method in brief: as §1
CAKI-1 = test: Growth inhibition of human CAKI-1 cells after 48 hrs by sulforhodamine B assay; conditions: CAKI-1, 48 h; method in brief: as §1
ACHN = test: Growth inhibition of human ACHN cells after 48 hrs by sulforhodamine B assay; method in brief: as §1
786-0 = test: Growth inhibition of human 786-0 cells after 48 hrs by sulforhodamine B assay; conditions: 786-0, 48 h; method in brief: as §1
MDA-MB-435 = test: Growth inhibition of human MDA-MB-435 cells after 48 hrs by sulforhodamine B assay; conditions: MDA-MB-435, 48 h; method in brief: as §2
[21] = read-out: LD50 (the source's name)

`COc1cc(-c2n[nH]nc2-c2ccc3c(c2)OCCO3)cc(OC)c1OC` showed a GI50 [1] of under 10 nM, a CC50 [1, 21] of over 100000 nM and a GI50 [2] of 27 nM. For the same compound, the CC50 [2, 21] was over 100000 nM, the GI50 [3] was 25 nM and the CC50 [3, 21] was over 100000 nM. The GI50 [4] was under 10 nM, the CC50 [4, 21] was over 100000 nM and the GI50 [5] was 33 nM. It also gave a CC50 [5, 21] of over 100000 nM, a GI50 [6] of 39 nM and a CC50 [6, 21] of over 100000 nM. It also gave a GI50 [7] of under 10 nM, a CC50 [7, 21] of over 100000 nM and a GI50 [8] of 40 nM. The CC50 [8, 21] was over 100000 nM, the GI50 [9] was under 10 nM and the LD50 (concentration killing 50% of cells) [9] was over 100 µM. For the same compound, the GI50 (MCF7) was under 10 nM, the CC50 (MCF7; [21]) was over 100000 nM and the GI50 [10] was under 10 nM. It also gave an LC50 (concentration killing 50% of cells) ([10]; read-out: LD50) of over 100000 nM, a GI50 (MDA-MB-231) of 44 nM and a CC50 (MDA-MB-231; [21]) of over 100000 nM. It also gave a GI50 (SR) of under 10 nM, an LC50 (concentration giving 50% net cell kill) (SR; read-out: LD50) of over 100000 nM and a GI50 (U-251) of 20 nM. For the same compound, the CC50 (U-251; [21]) was over 100000 nM, the GI50 (NCI-H460) was 25 nM and the CC50 (NCI-H460; [21]) was over 100000 nM. The GI50 [11] was 19 nM, the CC50 [11, 21] was over 100000 nM and the GI50 (CCRF-CEM) was 34 nM. The LC50 (concentration killing 50% of cells) (CCRF-CEM; read-out: LD50) was over 100000 nM, the GI50 [12] was 18 nM and the CC50 [12, 21] was over 100000 nM. It also gave a GI50 [13] of 69 nM, a CC50 [13, 21] of over 100000 nM and a GI50 [14] of under 10 nM. For the same compound, the LC50 (concentration killing 50% of cells) ([14]; read-out: LD50) was over 100000 nM, the GI50 [15] was under 10 nM and the LC50 (concentration giving 50% net cell kill) ([15]; read-out: LD50) was over 100000 nM. The GI50 [16] was 18 nM, the CC50 [16, 21] was over 100000 nM and the GI50 [17] was under 10 nM. The CC50 [17, 21] was over 100000 nM, the GI50 (MDA-MB-468) was 15 nM and the CC50 (MDA-MB-468; [21]) was over 100000 nM. For the same compound, the GI50 (KM12) was under 10 nM, the LC50 (concentration killing 50% of cells) (KM12; read-out: LD50) was over 100000 nM and the GI50 (A498) was 10 nM. For the same compound, the LC50 (50% net cell kill) (A498; read-out: LD50) was over 100000 nM, the GI50 (HT-29) was 25 nM and the LC50 (concentration killing 50% of cells) (HT-29; read-out: LD50) was over 100000 nM. It also gave a GI50 [18] of under 10 nM, a CC50 [18, 21] of over 100000 nM and a GI50 (SK-MEL-2) of under 10 nM. It also gave a CC50 (SK-MEL-2; [21]) of over 100000 nM, a GI50 (A549) of 23 nM and a CC50 (A549; [21]) of over 100000 nM. It also gave a GI50 [19] of 33 nM, a CC50 [19, 21] of over 100000 nM and a GI50 (NCI-H23) of 48 nM. It also gave an LC50 (concentration giving 50% cell kill) (NCI-H23; read-out: LD50) of over 100000 nM, a GI50 [20] of under 10 nM and a CC50 [20, 21] of over 100000 nM. It also gave a GI50 (CAKI-1) of under 10 nM, a CC50 (CAKI-1; [21]) of over 100000 nM and a GI50 (ACHN) of under 10 nM. For the same compound, the CC50 (ACHN; [21]) was over 100000 nM, the GI50 (786-0) was under 10 nM and the LC50 (concentration killing 50% of cells) (786-0; read-out: LD50) was over 100000 nM. The GI50 (MDA-MB-435) was under 10 nM and the LC50 (concentration killing 50% of cells) (MDA-MB-435; read-out: LD50) was over 100000 nM.
